Paper PMC2885444 (The Biochemical journal, 2009)
Each block holds one substance with its values, some of them ahead of it.

Assays:
CHD4 PHD2 finger = CHD4 PHD2 finger (Homo sapiens, UniProt Q14839); experiment: NMR titration; type: binding; conditions: for NMR exchange regime: 1H,15N HSQC titration, NMR time scale
[1] = test system: CHD4 PHD2 finger (GST-fusion); type: binding; conditions: C-terminal biotinylated peptides (residues 1–21; H3K27/H3K36 residues 21–44), streptavidin–Sepharose beads, 50 mM Tris pH 7.5, 150 mM NaCl, 0.05% Nonidet P-40; anti-GST HRP detection
CHD4 PHD2 F448A mutant = experiment: Binding and NMR of F448A mutant; conditions: F448A mutant vs wild-type
How it was run: (§1)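 Point mutant of the PHD2 finger was made by PCR mutagenesis and expressed as a GST fusion in E. coli BL21(DE3) pLysS on ¹⁵NH₄Cl minimal medium. It was purified on glutathione beads, tag-cleaved, then held in 20 mM Tris pH 6.8–7.5, 150 mM NaCl, 10 mM DTT and 1 mM NaN₃. ¹H,¹⁵N HSQC was run at 500 MHz with increasing 12-mer histone tail peptides. Kd came from a nonlinear least-squares fit of normalized shift changes.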

[2] = test system: CHD4 PHD2 finger, Asp^454 substituted with valine; experiment: Binding of PHD2 with Asp454 substituted with valine; conditions: Asp454 to valine mutant
CHD4 PHD2 E447A mutant = CHD4 PHD2 E447A mutant (Homo sapiens, UniProt Q14839, E450A); experiment: NMR titration, E447A mutant; type: binding
How it was run: as §1

CHD4 PHD2 C460W mutant = CHD4 PHD2 C460W mutant (Homo sapiens, UniProt Q14839, C463W); experiment: NMR titration, C460W mutant; type: binding
How it was run: as §1

[3] = test system: PHD fingers of BHC80 and AIRE (mutants); conditions: aspartate to alanine or hydrophobic residue to tryptophan; ref [17],[27]; cited from earlier work

Chain of CHD4 PHD2 finger (Q14839 449-496 limits assumed): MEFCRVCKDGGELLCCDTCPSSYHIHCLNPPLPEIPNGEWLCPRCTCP
Chain of CHD4 PHD2 C460W mutant (Q14839 449-496 C463W limits assumed): as the sequence (Q14839 449-496 limits assumed) above, with C15W counted along it
Chain of CHD4 PHD2 E447A mutant (Q14839 449-496 E450A limits assumed): as the sequence (Q14839 449-496 limits assumed) above, with E2A counted along it

NMR changes on titration (CHD4 PHD2 finger; wild-type PHD2, even a 10-fold excess of peptide): no changes
Substance: H3(3-10): peptide comprising residues Thr^3–Ser^10 but lacking Ala^1 and Arg^2 (TKQTARKS)

Substance: H3K4me1: histone H3 mono-methylated at Lys^4
Binding in pull-down (Western blot) [1]: significantly weaker

NMR exchange regime (CHD4 PHD2 finger): fast exchange regime
Substance: H3K4me3: histone H3 tri-methylated at Lys^4
Binding in pull-down (Western blot) [1]: significantly weaker

NMR exchange regime (CHD4 PHD2 finger): intermediate-to-fast exchange regime
Binding compared with wild-type (CHD4 PHD2 F448A mutant): more weakly
Substance: H3K9ac: histone H3 acetylated at Lys^9 (20-mer, Anaspec, in NMR; residues 1–21 in pull-down)

Substance: H3K9me1: histone H3 mono-methylated at Lys^9
Binding in pull-down (Western blot) [1]: able to recognize

NMR exchange regime (CHD4 PHD2 finger): intermediate-to-fast exchange regime
Binding compared with wild-type [2]: significantly compromised
Binding compared with wild-type (CHD4 PHD2 F448A mutant): more weakly
Substance: H3K9me3: histone H3 tri-methylated at Lys^9

NMR exchange regime (CHD4 PHD2 finger): intermediate-to-fast exchange regime
Kd (CHD4 PHD2 E447A mutant; E447A mutant): 0.9 mM
Binding compared with wild-type (CHD4 PHD2 E447A mutant; E447A mutant vs wild-type): significantly weaker
Kd (CHD4 PHD2 C460W mutant; C460W mutant): 3.7 mM
Binding compared with wild-type (CHD4 PHD2 C460W mutant; C460W mutant vs wild-type): significantly weaker
Substance: unmodified H3: unmodified histone H3 N-terminal tail peptide (residues 1–21 biotinylated in pull-down; 12-mer in NMR)
Interaction with mutant PHD fingers [3]: abolish interactions
